Bioassay records (PubChem)
CFTR F508del cor: correctors of CFTR F508del function in bronchial epithelial cells | activity (quench increase), % at 7.58 µM | CFBE cells, YFP halide quenching; stimulated with forskolin plus potentiator P3; % fluorescence drop versus neutral controls | 350,000 compounds, 0.36% hits | AID 720511;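 active means mean added fluorescence quench of at least 8% versus neutral control, with both replicates also reaching 8%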;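 further: cells transiently co-express mutant CFTR-F508del with the halide-sensitive YFP; corrector assay measuring rescue of mutant channel to the surface after 24 h compound exposure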
CaV13 ICDI inh: Disruptors of the CACNA1D IQ motif to Ca2+-dependent inactivation inhibitor domain association, primary screening, Förster resonance energy transfer in intact living …; HEK cells, CFP/YFP FRET ICDI-IQ, plate reader, 10 min; percent FRET-ratio fall versus neutral wells; inhibition, % at 12.3 µM; 340,000 compounds, 0.098% hits;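 active means mean replicate inhibition of at least 30% and at least 1% of replicates passing that level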;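 further: 0% = median of the neutral control wells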
rRNA inh HTS: inhibitors of bacterial rRNA selective over humanized ribosomes. E. coli WT GFP vs humanized-ribosome RFP mutants, fluorescence, 24 h; stronger effect = lower value; DMSO median 0, no signal -100. GFP signal change (wild-type ribosome), % (no concentration beside the values). 350,000 compounds, 1.6% hits;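 active means significant combined selectivity score with lowered wild-type GFP, culture density cut under 30%, mutant RFP and density less affected; inactive means any of these conditions unmet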
Cneo AK release: causes C. neoformans cell lysis; adenylate kinase release luminescence, 4 h; normalised: neutral wells 0, clomiphene wells 100; lysis activity, % at 15 µM; 360,000 compounds, 0.2% hits; AID 651654;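 active means mean lysis activity across replicates of at least 80%, whatever share of replicates individually reach that level; inactive means mean lysis activity below 80%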
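Test system: log-phase Cryptococcus neoformans yeast cells. Input: 5 × 10^6 yeast cells/mL. Medium: fresh YPD growth medium. Doses: single dose. Incubation: static 4 h at 37 °C with compound, 1 h detection. Measured by: luminescent adenylate kinase detection reagent. Read-out: signal increase indicating cell lysis. Benchmarks: Clomiphene.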
An asterisk follows results filed as active; . = no result shown; + = active, no number; ! = not confirmed by another sample. Most compounds without a hit are left out; they make up all but 1.7% or so of the library.

SMILES	CFTR F508del cor	CaV13 ICDI inh	rRNA inh HTS	Cneo AK release
CCOC(=O)C1(CC2CCCCO2)CCN(C(=O)Nc2ccc(C(=O)OC)cc2)CC1 (stereo not drawn)	-1	0	-19*	0
O=C(Nc1ccc(N2CCN(C(=O)c3ccccc3)CC2)cc1)c1ccc(Br)o1	.	.	.	6
C[C@H]1CN([C@@H](C)CO)C(=O)Cc2cc(NC(=O)Nc3cccc4ccccc34)ccc2O[C@H]1CN(C)S(=O)(=O)c1cccs1	0	.	2	101*
CCn1nc(C(=O)OCc2cccc(S(=O)(=O)N(C)C)c2)c2ccccc2c1=O	5	-6	-25*	.
CCOc1ccc(C(=O)O/N=C(\N)c2ccccn2)cc1	8.2*	-7	2	-11
CC(C)NC(=O)N(C)C[C@H]1OCCCC[C@H](C)Oc2ccc(NS(=O)(=O)c3cccs3)cc2C(=O)N([C@@H](C)CO)C[C@H]1C	-1	.	-1	-2
[N-]=[N+]=NC[C@H](Cc1ccccc1)N1CC[C@@H](O)CCC1=O	0	-9	9	6
CCC(CC)C(=O)N(CCc1ccc(OC)cc1)Cc1nc2ccccc2c(=O)[nH]1	1	-7	-51*	3
C[C@H](O)C#Cc1cnc2c(c1)C(=O)N([C@@H](C)CO)C[C@@H](C)[C@@H](CN(C)C(=O)Cc1ccncc1)O2	0	.	0	115*
COc1ccc(CC(=O)NC(=S)Nc2cccc(C)c2)cc1	1	-4	-18	.
C[C@@H]1C(=O)N[C@H](c2ccc(F)cc2)CC=CC[C@H](C)Oc2ccccc2C(=O)N1C (mixture of isomers)	.	.	-2	.
Cc1cccc(NC(=S)NC2CCCC2)c1	.	-14	.	.
CCCS(=O)(=O)c1c(S(=O)(=O)CCC)c2c(C)cccn2c1C(N)=O	.	-6	.	-1
O=C(c1ccc(F)cc1)C1CCN(C(=O)Nc2ccccc2Cl)CC1	1	64*	-30	.
COc1ccc(/C=N/NC(=S)NCCc2ccccc2)cc1	-2	-21	-22*	11
Cc1ccc(-c2cn(-c3ccc(OC(F)F)cc3)c3[n+]2CCCCC3)cc1	0	-4	-36*	1
COC(=O)C[C@@H]1CC[C@H]2[C@@H](COC[C@@H](O)CN2C(=O)Nc2ccccc2OC)O1	-3	.	9	6
Cc1cc(C(=O)Nc2cccc3c2O[C@H](CN(C)S(=O)(=O)c2ccc(Cl)cc2)[C@H](C)CN([C@H](C)CO)C3=O)n(C)n1	-1	.	-22*	-1
CCOC(=O)c1csc(-c2ccc(OC)c(OC)c2)n1	6	3	0	.
O=[N+]([O-])c1ccc(N2CCCC2)cc1N1CCCC1	.	-8	.	3
CCN1C(=O)[C@H]2[C@@H](c3ccc(C)cc3)N[C@]3(CCCN(Cc4ccc(C)cc4)C3=O)[C@H]2C1=O	0	-2	.	0
O=C(NNC(=S)Nc1ccc(F)cc1)C1CC1c1ccc(Cl)cc1 (stereo not drawn)	.	-3	-52*	.
C/C=C/c1ccc([C@@H]2[C@@H](CO)N(C(=O)CN(C)C)C23CN(C(=O)C2CCC2)C3)cc1	1	.	0	.
O=C(NCCc1ccccc1)c1[nH]c(C(F)(F)F)nc1-c1ccccc1	-1	-9	0	-1
CCOC(=O)c1c(NC(C)=O)sc(/C(C)=N/Nc2ccc(C(=O)O)cc2)c1C	-2	-22	-17*	1
SMILES	CFTR F508del cor	CaV13 ICDI inh	rRNA inh HTS	Cneo AK release
Cc1ccc(S(=O)(=O)N2CCN(C(=O)c3ccccc3)C2C(C)C)cc1 (stereo not drawn)	1	-9	-2	-1
COc1ccc(CN(C)C[C@@H]2OCCCC[C@@H](C)Oc3ccc(NC(=O)c4ccccc4)cc3C(=O)N([C@H](C)CO)C[C@@H]2C)cc1	-1	.	1	86*
COc1cccc(NC(=O)N2CC(=O)N3[C@H](CO)[C@H](c4ccc(Br)cc4)[C@H]3C2)c1	0	.	-4	.
CCC(=O)N1N=C(c2ccc(Cl)cc2)CC1c1ccco1 (stereo not drawn)	1	-7	-28*	.
Cc1ccc(NC(=O)CSC2=NN3CCCC(=O)N=C3S2)c(C)c1	9.7*	-7	8	0
COc1ccccc1/C=C1\SC(=S)N(C(C(=O)O)c2ccccc2)C1=O (stereo not drawn)	-2	-5	-37*	.
Cc1ccc(S(=O)(=O)Nc2ccc3c(c2)C(=O)N([C@@H](C)CO)C[C@@H](C)[C@@H](CN(C)Cc2ccc(C(F)(F)F)cc2)OCCCC[C@H](C)O3)cc1	2	.	2	54
CN(C)S(=O)(=O)c1ccc(-c2csc(N/N=C/c3ccco3)n2)cc1	-2	-2	-20*	.
O=C(c1cccc([N+](=O)[O-])c1)N1CCN(c2cccc(Cl)c2)CC1	.	-5	.	.
COc1ccc(N(C2=NCCCS2)S(=O)(=O)c2ccc(C(C)(C)C)cc2)cc1	-1	3	4	-3
CC(=O)c1sc(NC(=O)c2c(F)cccc2F)nc1-c1ccccc1	-4	-3	-10	-7
O=C(CCC(=O)N1CCOc2ccc(Cl)cc21)N1CCN(c2ccccn2)CC1	8.3*	-5	-41	0
Cc1cccc(COc2ccccc2C(=O)NC2CCC(O)CC2)c1 (stereo not drawn)	8.2*	-3	-16	-3
O=C(Nc1cccc(Cl)c1)N1C[C@H]2[C@@H](c3ccccc31)[C@@H](CO)N2C(=O)c1cccnc1	3	.	-16	7
O=[N+]([O-])c1ccc(Cc2ccccn2)cc1	-1	-2	-3	4
O=C(CSc1nc2ccccc2s1)NCc1cc([N+](=O)[O-])ccc1O	-1	-5	-31*	-19
COc1cccc(C#Cc2ccc([C@@H]3[C@H](CO)N4C(=O)CN(C(=O)c5ccncc5)C[C@@H]34)cc2)c1	3	.	0	.
COc1ccc(C2C3=C(CC(C)(C)CC3=O)N(C)C3=C2C(=O)CC(C)(C)C3)cc1	-5	+	2	-1
COc1ccc(C)cc1Nc1c2c(nc3ccccc13)CCC2	13*	-4	-14	.
COc1ccccc1/C=C/C(=O)NC(=S)NCC1CCCO1 (stereo not drawn)	2	-2	-25*	4
Cn1cnc(C(=O)NCc2ccccc2)c1C(=O)NCc1ccccc1	2	-5	-32*	0
CCOc1ccc(C(=O)N[C@H](C(=O)Nc2cccc(S(=O)(=O)N3CCOCC3)c2)C(C)C)cc1	4	-5	11	1
CCOc1c2ccc(C(=O)NCCc3ccc(C)cc3)cc2nn1CC	0	-11	-24*	0
N#C/C(=C\c1cccc(Oc2ccccc2)c1)C(=O)N1CCOCC1	-1	-4	-25*	2
CCNC(=O)[C@H]1[C@H](CO)[C@H]2Cn3c(ccc(-c4cccnc4)c3=O)[C@H]2N1Cc1ccccc1	-4	.	0	0
